# This is a sample that favours compounds with a hit; in the whole collection about 2.2% have one here.
# TRAIL sens C8 – caspase-8 TRAIL sensitization | NB7+C8 cells + TRAIL, ATPlite viability luminescence | inhibition (viability loss, TRAIL sensitization), % at 10 µM | actives 1% (n = 360,000);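 active = compounds causing at least 50% loss of cell viability in the single-dose screen, relative to plate controls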
# FLuc act counter – firefly luciferase counter-screen for stimulation assays. P08659. activation factor at 10 µM. ATPlite luciferase biochemical, luminescence, 10 min; 0 = ATP-free wells, 1 = DMSO control. 200,000 tested, under 10 active. AID 1027;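 active = luciferase activation factor, scaled between plate controls, of at least 2 with compound at 10 µM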
# Target sequence (P08659 whole entry, looked up): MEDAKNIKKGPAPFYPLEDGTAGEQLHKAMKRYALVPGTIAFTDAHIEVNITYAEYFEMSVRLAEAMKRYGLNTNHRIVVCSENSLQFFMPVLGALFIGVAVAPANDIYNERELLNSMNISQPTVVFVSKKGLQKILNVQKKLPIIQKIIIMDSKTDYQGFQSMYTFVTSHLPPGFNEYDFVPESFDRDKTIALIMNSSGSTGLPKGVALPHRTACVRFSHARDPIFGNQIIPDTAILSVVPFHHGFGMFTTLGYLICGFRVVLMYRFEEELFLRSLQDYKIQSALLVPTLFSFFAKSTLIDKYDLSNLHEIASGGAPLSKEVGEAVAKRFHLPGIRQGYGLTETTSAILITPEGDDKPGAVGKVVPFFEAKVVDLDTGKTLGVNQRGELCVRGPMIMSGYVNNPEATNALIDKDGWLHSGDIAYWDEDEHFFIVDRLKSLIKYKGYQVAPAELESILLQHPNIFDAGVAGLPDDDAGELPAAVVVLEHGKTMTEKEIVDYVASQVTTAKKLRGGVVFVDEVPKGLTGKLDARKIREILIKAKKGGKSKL
#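 Material: Luciferase/luciferin reagent mix; Doses: test compounds dosed from 2 mM stocks in 100% DMSO; Schedule: 10 min incubation after luciferase reagent addition, room temperature; Measured by: luminescence from luciferase reaction; Read-out: luminescence gain marking luciferase activators.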
# FLuc inhib CS – Photinus pyralis luciferase inhibition counter-screen. actives 1.5% (n = 200,000). ATPLite firefly luciferase biochemical luminescence, 10 min. P08659. inhibition, % at 10 µM;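 active = inhibition above about 50% when tested at 10 µM, limit read from the data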
# APP 5'UTR act – APP 5'UTR luciferase reporter activation; activation, % at 2 µM; SH-SY5Y APP 5'UTR luciferase reporter, luminescence; zero percent = DMSO vehicle wells; actives 1% (n = 190,000);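 active = activation above a set limit, based on mean plus 3 SD of controls, cut at about 140% in these data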
# NF-kB neuron act – compounds increasing NF-kB expression in human neuronal cells; NF-kB reporter expression; active compounds read high; fold change at 12.5 µM; actives 1.6% (n = 190,000); in the data active = fold change above about 3.3
# PPC-1+TRAIL kill – compounds killing PPC-1 cancer cells with TRAIL present (potentiator screen, no TRAIL-free arm); PPC-1 cells + TRAIL, ATPLite viability luminescence; cell killing (% activity), % at 4 µM or 5 µM; actives 0.41% (n = 220,000); AID 1443;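 active = cell killing above 50% in the first pass at 4 µM, then a duplicate retest at 5 µM averaging 50% or more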;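 also: plate controls were cells with TRAIL plus DMSO for no effect and medium-only wells lacking cells for full effect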
# Numbers without * were called inactive; . = not tested or not shown.
SMILES,TRAIL sens C8,FLuc act counter,FLuc inhib CS,APP 5'UTR act,NF-kB neuron act,PPC-1+TRAIL kill
CC1(Cc2ccc(Cl)cc2)C(=O)Nc2ccc(S(=O)(=O)NC3CCCCC3)cc21 (stereo unspecified),7.4,.,.,.,.,.
Cc1ccccc1C(=O)NNC(=O)c1ccoc1C,-8.9,1,-4.3,8.7,1.28,22.7
O=C(Nc1ccccc1)c1cn2ccccc2n1,58.4*,.,.,.,.,48.4
COC(=O)CC(=O)CSc1nc2c(cc1C#N)CCCCC2,-1.0,0.8,20.2,38.2,4.97*,21.5
Cc1cc(C(=O)CSc2nncs2)c(C)n1-c1c(C)n(C)n(-c2ccccc2)c1=O,-4.9,1,-0.7,-4.9,1.17,5.1
O=[N+]([O-])c1ccc(C2Oc3ccccc3C3CC(c4ccccc4)=NN32)s1 (stereo unspecified),.,1,3.5,124.2,8.81*,22.6
O=C(Cn1c(C(F)(F)F)nc2ccccc21)N=Nc1c(O)[nH]c2ccc(Br)cc12,-1.4,1.1,-6.4,-2.1,1.09,29.4
O=C(CCCc1cccs1)Nc1ccc2c(c1)OCO2,5.8,0.8,15.6,161.8*,4.22*,8.3
CCOC(=O)CN1N=C(/C=C/c2ccc(C)cc2)CCC1=O,-2.0,1,0.6,-9.7,1.45,9.8
Cc1ccc(N(Cc2cc(=O)[nH]c3ccccc23)C(=O)CCl)c(C)c1,51.6*,.,.,.,.,.
CC1=C([N+](=O)[O-])C(c2cccc(Br)c2)C2=C(N1)c1ccccc1C2=O (stereo unspecified),-17.9,1,0.1,-85.6,4.47*,19.5
CCOC(=O)c1cnc2c(-c3ccccc3)c(C)nn2c1N,3.9,0.9,14.4,-6.4,1.43,8.0
CCN(CC(=O)Nc1ccc(NC(C)=O)cc1)C(=O)c1ccc(Sc2nncn2C)c([N+](=O)[O-])c1,2.8,.,.,.,.,.
Cc1ccc(-c2csc(NCCn3c(-c4ccncc4)nc4ccccc43)n2)cc1,14.5,.,.,.,.,.
Nn1c(-c2cccs2)nc2sc3c(c2c1=O)CCCC3,40.8,0.5,45.3,155.8*,3.86*,28.0
CC(C)c1cc(C(=O)Nc2cc(Br)ccc2O)no1,15.4,1,4.6,37.9,7.54*,4.7
CCOC(=O)Nc1ccc2c(COC(=O)CNS(=O)(=O)c3cccc(Br)c3)cc(=O)oc2c1,-2.1,1.1,-11.3,8.4,1.05,6.2
CCOc1cc(C2NC(=O)NC(c3ccccc3)=C2C(=O)c2ccccc2)c(Br)cc1OCC(=O)O (stereo unspecified),2.0,1.1,-5.4,8.0,1.15,24.1
COCCn1nnnc1C(CC(C)C)N1CCN(c2cccc(OC)c2)CC1 (stereo unspecified),-13.0,1.1,-7.5,-15.4,5.79*,21.4
COC(=O)c1sccc1N/N=C/c1cccc(OC)c1O,25.1,0.6,36.7,180.0*,3.6*,21.0
Nc1c(Br)cc2oc(-c3ccccc3)nc2c1Br,17.1,0.8,20.1,100.5,3.35*,2.6
CC(OC(=O)COc1ccccc1[N+](=O)[O-])C(=O)Nc1ccc(N2CCOCC2)cc1 (stereo unspecified),-2.3,1,-2.3,13.9,1.23,.
COC(=O)[C@@]12C[C@@H](CC(=O)N3CCC(c4ccccc4)CC3)C(=O)N(Cc3ccco3)C1=CCC(C)(C)C2,-8.6,.,.,.,.,.
CCN(CC)c1ccc(NC(=O)c2ccc(Br)o2)cc1,32.2,0.5,52.8*,178.0*,6.97*,-14.0
O=C(Nc1ccc2nc(-c3ccco3)[nH]c2c1)c1ccco1,46.5,0.2,80.2*,15.6,0.92,39.0
SMILES,TRAIL sens C8,FLuc act counter,FLuc inhib CS,APP 5'UTR act,NF-kB neuron act,PPC-1+TRAIL kill
Cn1c(=NC(=O)c2cccc([N+](=O)[O-])c2)sc2ccccc21,56.6*,0.9,7.8,103.8,4.25*,-1.0
NC(=O)c1ccc(-c2ncc(-c3ccccc3)o2)cc1,17.5,0.7,29.0,126.4,11.6*,22.1
CNS(=O)(=O)c1cccc(C(=O)OCC(=O)c2cc(C)n(CC3CCCO3)c2C)c1 (stereo unspecified),62.3*,.,.,.,.,.
COc1cccc(Nc2nc(C(N)c3ccccc3)cs2)n1 (stereo unspecified),9.7,.,.,.,.,.
NC(=O)c1ccsc1NC(=O)c1cccs1,14.2,.,.,14.8,.,.
COc1ccc(-c2nc3cc(NC(=S)NC(=O)Cc4ccccc4)ccc3o2)cc1,16.5,1,3.6,69.2,2.1,-3.7
c1ccc(N2CCN(c3nc4cc5c(cc4s3)OCO5)CC2)cc1,16.9,0.7,28.8,79.6,3.81*,25.5
O=c1c2sccc2[nH]c(=S)n1Cc1ccccc1,-6.0,1,-3.9,-0.1,1.16,24.3
CCc1ccc(NC(=O)c2noc3c2CCc2ccccc2-3)cc1,7.2,1,-2.1,1.3,1.99,-6.6
Cc1cc(C)n2cc(COc3ccc4ccccc4c3)nc2n1,22.6,0.6,36.8,146.1*,8.03*,42.8
FC(F)(F)c1ccccc1-c1ccc2nncn2c1,5.9,.,.,.,.,.
Cc1ccc(-n2c(C)cc(C(=O)CSc3nncs3)c2C)cc1,35.7,0.5,53.7*,139.2*,5.42*,21.3
Cc1ccccc1/C(N)=N/OC(=O)/C=C/c1ccccc1,93.7*,0.4,55.7*,86.3,3.88*,10.5
CCOc1cccc(C(=O)Nc2ccc3c(c2)OCCO3)c1,59.2*,.,.,.,.,.
O=c1cc(-c2ccc(O)cc2)oc2ccc3ccccc3c12,89.6*,.,.,.,.,.
NC(=O)CNC(=O)[C@@H]1CC2(CC(c3ccc(Cl)cc3)=NO2)CN1C(=O)c1ccccc1 (stereo partly specified),3.6,1,-1.4,3.0,1.5,24.1
N#CC1=C(N)N2C(=C(C#N)C1c1cccc(Br)c1)Nc1ccccc12 (stereo unspecified),53.2*,1.1,-6.0,-7.7,0.83,28.1
COc1ccc(C=O)cc1COc1ccc([N+](=O)[O-])c(C)c1,7.2,1.1,-6.9,-10.0,1.01,3.2
O=C(COc1ccc2ccc(=O)oc2c1)NC1CCN(Cc2ccccc2)CC1,-7.8,.,.,.,.,.
CCCCNC(=O)c1ccc(Cn2c(=S)[nH]c3c([nH]c4ccc(OC)cc43)c2=O)cc1,70.4*,1.1,-5.7,-7.1,1.3,17.2
CCC(c1nnnn1-c1ccc2c(c1)OCCO2)N1CCN(C(C)=O)CC1 (stereo unspecified),-9.9,.,.,.,.,.
O=C(CCS(=O)(=O)c1ccc(Br)cc1)Nc1ccccn1,-1.1,1.1,-7.1,13.6,1.14,65.5*
CCCOc1cccc(-c2cc(C(=O)NNC(=S)NCC)c3ccccc3n2)c1,39.0,0.5,47.9,-53.1,1.39,37.5
CCOc1ccc(NC2=CC(=O)C(=O)c3ccccc32)cc1,74.1*,.,.,.,.,.
CC1CCN(c2ncnc3c2cnn3-c2ccccc2)CC1,46.9,0.6,40.2,.,4.49*,6.8
C(=N\Nc1nc2ccccc2s1)/c1ccc2c(c1)OCO2,36.8,0.5,49.8,180.5*,3.84*,9.9
O=C(NCCSc1ccccc1)c1ccccc1Cl,0.8,0.9,6.4,99.5,4.71*,15.0
